Assay [1] addresses T1, Lysine-specific demethylase 4D (Homo sapiens) (UniProt Q6B0I6).
T1 sequence (whole entry): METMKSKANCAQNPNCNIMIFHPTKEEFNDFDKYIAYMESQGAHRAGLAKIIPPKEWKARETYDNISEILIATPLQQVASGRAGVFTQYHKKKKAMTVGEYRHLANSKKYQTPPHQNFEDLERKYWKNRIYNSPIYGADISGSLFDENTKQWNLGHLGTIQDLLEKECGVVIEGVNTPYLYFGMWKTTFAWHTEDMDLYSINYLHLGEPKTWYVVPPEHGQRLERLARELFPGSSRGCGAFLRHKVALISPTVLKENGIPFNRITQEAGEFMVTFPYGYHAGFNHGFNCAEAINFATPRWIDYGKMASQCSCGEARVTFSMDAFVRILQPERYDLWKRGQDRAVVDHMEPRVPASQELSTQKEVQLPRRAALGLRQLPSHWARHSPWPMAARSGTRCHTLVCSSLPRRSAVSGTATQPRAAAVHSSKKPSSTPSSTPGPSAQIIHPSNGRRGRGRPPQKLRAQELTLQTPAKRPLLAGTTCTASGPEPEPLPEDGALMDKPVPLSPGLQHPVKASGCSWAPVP
The assay is described as follows: Binding affinity to N-terminal His-6-tagged human KDM4D catalytic domain (1 to 342 residues) assessed as change in gibbs free energy by isothermal titration calorimetry analysis. A digest of the protocol:
(§1)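 Human KDM4D catalytic domain (residues 1–342) expressed with N-terminal His6-tag, purified by metal affinity chromatography; tag removed by TEV protease for affinity tests, then size-exclusion. Protein concentration measured by A280. ITC at 20 °C in 10 mM HEPES pH 7.5, 0.5 M NaCl, 5% glycerol, 1 mM TCEP. Ligands diluted from DMSO stocks to 0.4–1% final DMSO, with protein DMSO-matched. Ligand titrated into protein in the cell in 13 or 19 injections of 2–3 μL, 180 s spacing, 5 s filter. Two or three runs per ligand. Thermodynamic parameters obtained by baseline adjustment, peak integration, heat normalization per mole of ligand, and fitting.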

Assay [2] deals with T2, Lysine-specific demethylase 4D (Homo sapiens, UniProt Q6B0I6).
T2 sequence (Q6B0I6 whole entry): T1 sequence (whole entry)
The experiment in a line: Binding affinity to N-terminal His-6-tagged human KDM4D catalytic domain (1 to 342 residues) assessed as dissociation constant by isothermal titration calorimetry analysis. A digest of the protocol:
as §1

The target in assay [3] is T1, Lysine-specific demethylase 4D (Homo sapiens). The experiment in a line: Binding affinity to N-terminal His-6-tagged human KDM4D catalytic domain (1 to 342 residues) assessed as change in entropy by isothermal titration calorimetry analysis. Summed up: as §1
(In general: In ITC the heat of successive injections is recorded.)

For assay [4] the target is unchanged. The assay is described as follows: Binding affinity to N-terminal His-6-tagged human KDM4D catalytic domain (1 to 342 residues) assessed as change in enthalpy by isothermal titration calorimetry analysis. Summed up: as §1

A word on the Kd: it is the concentration at which binding is half-saturated.

`O=C(O)c1ccnc(NCCCO)c1`: the deltaG in assay [1] is -5.7 kcal/mol. The Kd in assay [2] was 55.9 µM. For the same compound, the -TdeltaS in assay [3] is -4.05 kcal/mol. Further, the deltaH in assay [4] is -1.65 kcal/mol.
On to `O=C(NO)c1cc(-c2nnn[nH]2)ccn1`, for which the deltaG in assay [1] was -8.4 kcal/mol. Moreover, in assay [2], the Kd was 0.55 µM. For the same compound, the -TdeltaS in assay [3] was -13.7 kcal/mol. In assay [4], the deltaH came out at 5.3 kcal/mol.
For `CS(=O)(=O)NCCNc1cc(C(=O)O)ccn1` the same measures were -5.97 kcal/mol, 35.5 µM, -1.35 kcal/mol and -4.6 kcal/mol.
The like results for `NNC(=O)[C@H](NC(=O)CCCCc1ccccc1)c1nnn[nH]1` were, in that order, -4.42 kcal/mol, 509 µM, -12.9 kcal/mol and 8.5 kcal/mol.

Values taken from ChEMBL document CHEMBL5614377, “Structure-based mapping of the histone-binding pocket of KDM4D using functionalized tetrazole and pyridine core compounds” (Eur J Med Chem, 2024).
